PostGolgi ctrl: yeast control strain growth, post-Golgi counter-screen; efflux-deficient yeast background strain, growth absorbance A615, 16 h; inhibition, % at 10 µM; actives 5% (n = 98,000)
Ecoli WT expand: blocks growth of wild type E. coli BW25113. AID 710. actives 0.15% (n = 98,000). OD600 absorbance. growth inhibition, % at 100 µM;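 active = growth inhibition above about 50% at one test dose, limit read from the data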;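 also: growth measured after 20 h incubation at 37 °C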
PostGolgi yeast: growth inhibition of a yeast mutant, post-Golgi transport screen; post-Golgi transport phenotypic cell assay; inhibition, % at 10 µM; actives 0.9% (n = 98,000);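 also: yeast cells grown in 1536-well plates; yeast grown about 18 h at 30C before absorbance read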
Ecoli tolC: blocks growth of E. coli BW25113 tolC mutant; OD615; growth inhibition, % at 10 µM (by protocol); actives 2.2% (n = 65,000); AID 573;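 active = growth inhibition at or above a cutoff equal to the mean over every tested compound plus 3 SD, cut at about 60% in these data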;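 also: growth measured after 20 h incubation at 37 °C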
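test system = E. coli BW25113 ΔtolC::kan bacteria | medium = LB with kanamycin 50 µg/mL | signal = OD at 615 nm | schedule = 37 °C, 20 h exposure | evaluation = % inhibition of E. coli growth | compound dosing = one dose of 10 µM final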
PLAP activator: human PLAP activation; P05187; purified PLAP enzyme, luminescent substrate read-out; stronger effect = higher value; activation fold at 20 µM; actives 1.2% (n = 96,000); in the data active = activation fold above about 2
Target sequence (P05187 whole entry, looked up): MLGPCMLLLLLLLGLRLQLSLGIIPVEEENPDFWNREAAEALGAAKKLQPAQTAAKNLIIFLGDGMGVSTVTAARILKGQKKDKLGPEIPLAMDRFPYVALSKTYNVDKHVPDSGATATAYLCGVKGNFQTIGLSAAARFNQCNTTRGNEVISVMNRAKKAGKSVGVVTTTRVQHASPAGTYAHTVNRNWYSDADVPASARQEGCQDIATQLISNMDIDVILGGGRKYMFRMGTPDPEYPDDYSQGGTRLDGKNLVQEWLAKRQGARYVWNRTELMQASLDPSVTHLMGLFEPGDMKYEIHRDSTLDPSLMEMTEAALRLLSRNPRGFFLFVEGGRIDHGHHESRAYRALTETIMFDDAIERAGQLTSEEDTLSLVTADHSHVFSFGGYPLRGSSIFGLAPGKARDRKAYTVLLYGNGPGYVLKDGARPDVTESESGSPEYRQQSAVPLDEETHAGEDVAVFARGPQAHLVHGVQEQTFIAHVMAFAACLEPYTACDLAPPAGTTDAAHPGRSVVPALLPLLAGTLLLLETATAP
Each line names hits and unclear results; the compound was inactive in the other large screens. The list is not random: actives were taken first. Their share in the collection is about 7.2%. Rule as the data show it, unless noted: active = inhibition above about 30%; inactive = the rest.

O=C(O)COCC(=O)Nc1ccc2c(c1)CCC2	none
CCOC(=O)C(=O)/C(=C\N(C)C)c1onc(-c2c(Cl)cccc2Cl)c1C(=O)OC	none (no result: Ecoli tolC)
O=C(Nc1ccc(Cc2ccncc2)cc1)C1CCC(N2C(=O)C3C4C=CC(C4)C3C2=O)CC1 (stereo not drawn)	PLAP activator 2.1 (no result: Ecoli tolC)
COc1ccc(NC(=O)CN2CCN(Cc3ccc4c(c3)OCO4)CC2)cc1OC	none (no result: Ecoli tolC)
O=C(c1cc2n(n1)C(C(F)(F)F)CC(c1ccco1)N2)N1CCN(c2ccccn2)CC1 (stereo not drawn)	none
CC(=O)N1N=C(c2cccc([N+](=O)[O-])c2)OC1c1ccc(Cl)cc1Cl (stereo not drawn)	PostGolgi ctrl 34 (no result: Ecoli tolC)
CCN(CC)c1ccc(-c2nn3c(-c4cccnc4)nnc3s2)cc1	PostGolgi ctrl 39.2
CC(C)c1nc2ccc(NC(=O)C34CC5CC(CC(C5)C3)C4)cc2[nH]1	PLAP activator 2 (no result: Ecoli tolC)
CCCN(CCC)C(=O)Cc1coc2ccc3ccccc3c12	PostGolgi ctrl 41.9 (no result: Ecoli tolC)
Cc1cc(NCCCN2CCOCC2)n2nc(C)c(-c3ccccc3)c2n1	none
CC(=O)OCCCNc1cc(Sc2nc3ccccc3s2)c2nonc2c1[N+](=O)[O-]	PostGolgi ctrl 43 (no result: Ecoli tolC)
COc1ccc(Cl)cc1CN1CCN(c2nc(C)cc(C)c2C#N)CC1	Ecoli tolC 97
c1ccc(-c2cc(-c3nn4c(-c5ccco5)nnc4s3)c3ccccc3n2)cc1	PostGolgi ctrl 38
Cc1ccc(CNC(=O)CCc2nc(-c3cccs3)no2)cc1	PostGolgi ctrl 43 (no result: Ecoli tolC)
Cc1ccc2c(=O)c(CN(C)C3CCN(C)CC3)c(C)[nH]c2c1C	none (no result: PostGolgi ctrl, Ecoli WT expand, PostGolgi yeast, PLAP activator)
CCOc1ccc(NS(=O)(=O)c2ccc3[nH]cc(C(=O)NCC4CCCO4)c(=O)c3c2)cc1 (stereo not drawn)	none (no result: PLAP activator)
CCn1c(SCc2ccc(OC)cc2)nnc1-c1ccncc1	none
C=CCOc1ccc(C(=O)NC2CCCCC2)cc1	none (no result: Ecoli tolC)
CCOC(=O)c1c(NC(=O)CN2CCCCC2)sc2c1CCC(C=O)=C2Cl	PostGolgi yeast 40 (no result: Ecoli tolC)
CCOC(=O)c1c(NS(=O)(=O)Cc2ccccc2)sc2c1CCCC2	PostGolgi ctrl 36 (no result: Ecoli tolC)
O=C(Cn1nnc(-c2ccccc2)n1)N=Nc1c(O)[nH]c2ccccc12	none (no result: Ecoli tolC)
Nc1cccc(Cl)c1N1CCOCC1	none (no result: Ecoli tolC)
O=C(Nc1ccccc1)C1CC=CCC1C(=O)OCC1CCCO1 (stereo not drawn)	none
CC(=O)Nc1ccc(S(=O)(=O)Nc2ncccn2)cc1	none
COc1ccc(C(C[N+](=O)[O-])c2c(-c3ccccc3)cc3ccccn23)cc1OC (stereo not drawn)	none (no result: Ecoli tolC)
COc1cccc(C(=O)Nc2ccc3nc(N4CCN(c5ncccn5)CC4)cc(C)c3c2)c1OC	PostGolgi ctrl 40.9 (no result: PLAP activator)
O/N=C1/CCc2nonc2/C1=N/O	Ecoli WT expand 52.0
Cc1cc(NC(=O)C2CCCCC2)nc2c1c(=O)oc1ccccc12	Ecoli tolC 76
Cn1c(C(=O)N2CCc3ccccc3C2)cc2oc3ccccc3c21	PostGolgi ctrl 56, Ecoli tolC 69 (no result: PLAP activator)
CCOC(=O)c1cnc2ccc(C)cc2c1Sc1ccc(F)cc1	none (no result: Ecoli tolC)
Cc1cc2n(n1)C(c1sccc1C)Nc1ccccc1-2 (stereo not drawn)	none
CCOC(=O)c1c(C)n(C)c2ccc(OCCN(C)C)cc12	none (no result: Ecoli tolC)
O=C(CCNc1ccc(F)c(Cl)c1)c1ccco1	none
Clc1ccc(-c2n[nH]c3c2CCC3)c(Cl)c1	PostGolgi ctrl 47.4, PostGolgi yeast 107.0 (no result: Ecoli tolC)
O=C(Cn1ncc2c(=O)oc3ccccc3c21)N1CCc2ccccc2C1	none (no result: PLAP activator)
COc1ccc(CCNCc2csc3nc4ccccc4n23)cc1OC	none
Cc1cc(-n2ccc(=O)[nH]c2=O)nc(-c2ccccc2)n1	PostGolgi ctrl 31.1
O=C1CN(C(=O)c2ccccc2F)c2ccccc2N1	none
O=C(NCc1ccco1)C(c1cccs1)N(C(=O)Cc1cccs1)c1ccccc1 (stereo not drawn)	PostGolgi yeast 38
Cc1c2c(n3c(nc4ccccc43)c1C#N)N(Cc1ccccn1)CC2	none (no result: PostGolgi ctrl, Ecoli WT expand, PostGolgi yeast, PLAP activator)
CCOC(=O)c1c(-c2ccc(OC)cc2)csc1NC(=O)CNCc1ccco1	PostGolgi ctrl 85 (no result: Ecoli tolC)
COC(=O)c1[nH]c2cc(C)ccc2c1NC(=O)CN1CCN(C(=O)c2ccco2)CC1	none
CCc1cc(-c2n[nH]c(=S)n2Cc2ccccc2)cs1	none (no result: Ecoli tolC)
CN(C)c1ncc(S(=O)(=O)c2ccc(Cl)cc2)c(-c2ccc(Cl)cc2Cl)n1	PostGolgi ctrl 49 (no result: Ecoli tolC)
Cn1nc(C(=O)N2CCCC2)c2ccccc2c1=O	PostGolgi ctrl 30
C=CCn1c(COc2ccccc2)nnc1SCc1ccc(C#N)cc1	none
COC(=O)C1=CN(c2cccc(C)c2)C=C(C(=O)OC)C1c1cc(OC)c(O)c([N+](=O)[O-])c1	PostGolgi ctrl 67 (no result: Ecoli tolC)
COc1cc(OC)c(-c2nn3c(-c4ccco4)nnc3s2)cc1OC	PostGolgi ctrl 34
Cc1cc(S(=O)(=O)N2CCN(c3ncccn3)CC2)ccc1-n1cnnn1	none (no result: PLAP activator)
COc1ccc(C(=O)Nc2cccc(-c3nnc(-c4ccco4)o3)c2)cc1	PostGolgi ctrl 31 (no result: Ecoli tolC)
OC1CCN(c2c3c(nc4cc(-c5cccc(F)c5)nn24)CCCC3)CC1	PostGolgi ctrl 87.5
O=C(N/N=C\c1ccc(Sc2ccccn2)o1)c1cccc(Br)c1	none (no result: Ecoli tolC)
O=C(Nc1ccccc1)OCc1ccccn1	none
COc1ccccc1NC(=O)CN1C(=O)NC(CC(C)C)C1=O (stereo not drawn)	PostGolgi ctrl 48.0
C(=N\N1CCN(C2c3ccccc3-c3ccccc32)CC1)/c1ccccn1	PostGolgi ctrl 31 (no result: Ecoli tolC)
COC(/C=C/Nc1ccc(C)cc1)=C(C#N)C#N	none (no result: Ecoli tolC)
Cc1cccc(/C(N)=N/OC(=O)CCc2ccccc2)c1	none (no result: Ecoli tolC)
O=C(NNC(=O)c1ccccc1-n1cccc1)c1ccc(Cl)cc1Cl	none (no result: Ecoli tolC)
CS(=O)(=O)N(CC(=O)NC1CC2CCC1C2)c1cccc(C(F)(F)F)c1 (stereo not drawn)	PostGolgi ctrl 30.6
Nc1c(C(=O)NC2CCCC2)c2nc3ccccc3nc2n1/N=C/c1cccnc1	none (no result: PostGolgi ctrl, Ecoli WT expand, PostGolgi yeast, PLAP activator)
c1ccc(CCc2nc(-c3cccnc3)no2)cc1	none
CC1C/C(=N/N=C2/NC(=O)CS2)CC(C)(C)C1 (stereo not drawn)	PostGolgi ctrl 34 (no result: Ecoli tolC)
CC1CC(C)CN(S(=O)(=O)c2ccc(C(=O)Nc3nnc(-c4cccs4)o3)cc2)C1 (stereo not drawn)	Ecoli tolC 99
CC(C)C(C)(C#N)NC(=O)CSc1nnc(C(F)(F)F)n1C (stereo not drawn)	none (no result: Ecoli tolC)
Cc1ccc(C)c(C(=O)CSc2n[nH]c(-c3ccncc3)n2)c1	Ecoli tolC 99
CC(NC(=O)c1ccc(CS(=O)(=O)c2cccc(C(F)(F)F)c2)o1)c1ccc2c(c1)OCCO2 (stereo not drawn)	PostGolgi yeast 37.1 (no result: Ecoli tolC)
CCn1cc(C(=O)NCc2ccco2)c(=O)c2cc(S(=O)(=O)N3CCCCCC3)ccc21	none
COc1cccc(C2NC(CC(C)C)(C(=O)O)C3C(=O)N(Cc4ccccc4)C(=O)C23)c1O (stereo not drawn)	none
CN1/C(=C/C2CC(=O)NC2=O)C(C)(C)c2ccccc21 (stereo not drawn)	PostGolgi yeast 45 (no result: Ecoli tolC)
C=CCOC(=O)c1sc(N2C(=O)c3oc4ccccc4c(=O)c3C2c2ccco2)nc1C (stereo not drawn)	none (no result: PostGolgi ctrl, Ecoli WT expand, PostGolgi yeast, PLAP activator)
COc1ccc(N(C(=O)Cn2nnc(-c3ccc(Cl)cc3)n2)C(C(=O)NCC2CCCO2)c2ccc(C)cc2)cc1 (stereo not drawn)	none (no result: Ecoli tolC)
O=C(O)CCSCCC(=O)O	PostGolgi yeast 33

Bioassay records: PubChem, several laboratories
